We go through one compound from ChEMBL document CHEMBL4261600 (Eur J Med Chem, 2018).

Data set [1] concerns the target Dual specificity mitogen-activated protein kinase kinase 2 (Homo sapiens) (UniProt P36507). The data set is described as follows: Binding affinity to wild-type human full length MEK2 (M1 to V400 residues) expressed in mammalian expression system assessed as remaining unbound target protein level at 1000 nM by Kinomescan method relative to control. The essentials:
(§1)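 KINOMEscan competition binding profile across a panel of 468 kinases and mutants, with the inhibitor tested at a single concentration of 1 μM. Binding is reported as percent of control, meaning signal relative to a DMSO control.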

Data set [2] is described as follows: Cmax in Sprague-Dawley rat at 3 mg/kg, iv by LC-MS/MS analysis. The format is ADME, organism-based. More on the design: dose 3 mg/kg, route intravenous. The conditions noted are these: in vivo.
Data set [3] has as its target Fibroblast growth factor receptor 1 (Homo sapiens) (UniProt P11362). The data set is described as follows: Binding affinity to wild-type human partial length FGFR1 (P357 to V669 residues) expressed in bacterial expression system assessed as remaining unbound target protein level at 1000 nM by Kinomescan method relative to control. The essentials: (§2)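 KINOMEscan binding panel of 468 kinases/mutants. Inhibitor was tested at a single concentration of 1 μM. Binding is reported as percent of control, defined relative to a DMSO control.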

In data set [4] the test system is Tyrosine-protein kinase ABL1 (Homo sapiens), P00519 [M351T]. As to the kind of experiment: Binding affinity to human phosphorylated ABL1 M351T mutant (S229 to K512 residues) expressed in mammalian expression system assessed as remaining unbound target protein level at 1000 nM by Kinomescan method relative to control. The essentials:
(§3)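 Single-point competition binding screen across a panel of 468 kinases and mutants, with the inhibitor at 1 μM. Binding is read out as percent of a DMSO control, and targets below 1 percent control were classed as strong binders.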

Data set [5] is described as follows: MRT (0 to t) in mouse at 10 mg/kg, po by LC-MS/MS analysis. The format is ADME, organism-based. The conditions noted are these: in vivo.
For data set [6], the target named is G protein-coupled receptor kinase 4 (Homo sapiens) (UniProt P32298). The data set is described as follows: Binding affinity to wild-type human full length GRK4 (M1 to C578 residues) expressed in bacterial expression system assessed as remaining unbound target protein level at 1000 nM by Kinomescan method relative to control. In short, it runs like this:
as §3

The target of data set [7] is Inhibitor of nuclear factor kappa-B kinase subunit alpha (Homo sapiens) (UniProt O15111). The data set is described as follows: Binding affinity to wild-type human full length IKK-alpha (M1 to E745 residues) expressed in mammalian expression system assessed as remaining unbound target protein level at 1000 nM by Kinomescan method relative to control. The essentials:
as §3

The target of data set [8] is Dual serine/threonine and tyrosine protein kinase (Homo sapiens) (UniProt Q6XUX3). As to the kind of experiment: Binding affinity to wild-type human full length RIPK5 (M1 to T929 residues) expressed in mammalian expression system assessed as remaining unbound target protein level at 1000 nM by Kinomescan method relative to control. The essentials:
as §1

Data set [9] has as its system Phosphatidylinositol 4,5-bisphosphate 3-kinase catalytic subunit alpha isoform (Homo sapiens), P42336 [E542K]. As to the kind of experiment: Binding affinity to human partial length PIK3CA E542K mutant (R108 to N1068 residues) expressed in mammalian expression system assessed as remaining unbound target protein level at 1000 nM by Kinomescan method relative to control. The essentials: (§4)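 KINOMEscan competition-binding profiling across the panel of 468 kinases and mutants, with inhibitor tested at 1 μM. Binding is expressed as percent of control, with DMSO as the reference control.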

Data set [10] concerns the target Bone morphogenetic protein receptor type-1B (Homo sapiens) (UniProt O00238). The data set is described as follows: Binding affinity to wild-type human partial length BMPR1B (D178 to L502 residues) expressed in mammalian expression system assessed as remaining unbound target protein level at 1000 nM by Kinomescan method relative to control.
Data set [11] addresses Serine/threonine-protein kinase STK11 (Homo sapiens) (UniProt Q15831). The data set is described as follows: Binding affinity to wild-type human full length LKB1 (M1 to Q433 residues) expressed in bacterial expression system assessed as remaining unbound target protein level at 1000 nM by Kinomescan method relative to control. In short, it runs like this: as §3
Data set [12] deals with Mast/stem cell growth factor receptor Kit (Homo sapiens), P10721 [L576P]. The data set is described as follows: Binding affinity to human partial length KIT L576P mutant (Y545 to D952 residues) expressed in bacterial expression system assessed as remaining unbound target protein level at 1000 nM by Kinomescan method relative to control. The essentials:
as §4

In data set [13] the target is Cyclin-dependent kinase 16 (Homo sapiens) (UniProt Q00536). The data set is described as follows: Binding affinity to wild-type human partial length PCTK1 (G160 to A474 residues) expressed in mammalian expression system assessed as remaining unbound target protein level at 1000 nM by Kinomescan method relative to control. In short, it runs like this: as §2
Sequence of Cyclin-dependent kinase 16 (Homo sapiens) (Q00536 whole entry, the tested form may be a part): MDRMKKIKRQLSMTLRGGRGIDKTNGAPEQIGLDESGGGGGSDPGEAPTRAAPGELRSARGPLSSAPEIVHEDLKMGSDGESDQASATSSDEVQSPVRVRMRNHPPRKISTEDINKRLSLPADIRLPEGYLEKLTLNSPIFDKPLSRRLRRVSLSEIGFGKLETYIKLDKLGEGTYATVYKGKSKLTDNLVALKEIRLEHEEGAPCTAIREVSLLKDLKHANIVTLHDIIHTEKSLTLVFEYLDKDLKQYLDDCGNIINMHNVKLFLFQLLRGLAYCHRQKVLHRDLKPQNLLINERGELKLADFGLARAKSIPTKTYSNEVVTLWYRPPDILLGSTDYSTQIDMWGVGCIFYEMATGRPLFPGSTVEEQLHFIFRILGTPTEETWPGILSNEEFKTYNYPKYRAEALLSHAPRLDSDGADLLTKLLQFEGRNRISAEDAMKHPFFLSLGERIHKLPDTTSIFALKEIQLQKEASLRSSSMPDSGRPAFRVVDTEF
Data set [14] addresses Glycogen synthase kinase-3 beta (Homo sapiens) (UniProt P49841). The data set is described as follows: Binding affinity to wild-type human full length GSK3B (M1 to T433 residues) expressed in mammalian expression system assessed as remaining unbound target protein level at 1000 nM by Kinomescan method relative to control. In short, it runs like this:
as §3

Data set [15] concerns Canis familiaris. As to the kind of experiment: Oral bioavailability in beagle dog at 10 mg/kg by LC-MS/MS analysis. The format is ADME, organism-based, Canis lupus familiaris. The conditions noted are these: in vivo.
Data set [16] concerns the target Cyclin-dependent kinase-like 2 (Homo sapiens) (UniProt Q92772). As to the kind of experiment: Binding affinity to wild-type human partial length CDKL2 (M1 to D327 residues) expressed in bacterial expression system assessed as remaining unbound target protein level at 1000 nM by Kinomescan method relative to control. The essentials:
as §1

Data set [17] concerns the target Mitogen-activated protein kinase kinase kinase 4 (Homo sapiens) (UniProt Q9Y6R4). The data set is described as follows: Binding affinity to wild-type human partial length MAP3K4 (G1319 to E1608 residues) expressed in bacterial expression system assessed as remaining unbound target protein level at 1000 nM by Kinomescan method relative to control.
The target in data set [18] is Serine/threonine-protein kinase Nek11 (Homo sapiens) (UniProt Q8NG66). As to the kind of experiment: Binding affinity to wild-type human partial length NEK11 (M1 to E313 residues) expressed in mammalian expression system assessed as remaining unbound target protein level at 1000 nM by Kinomescan method relative to control.
Data set [19] can be described thus: Half life in beagle dog at 10 mg/kg, po by LC-MS/MS analysis. The format is ADME, organism-based, Canis lupus familiaris. The settings on record: in vivo.
The species entered for data set [20] is Homo sapiens. As to the kind of experiment: Selectivity ratio of IC50 for recombinant full length His-tagged human CDK8/CyclinC to IC50 for recombinant full length His-tagged human CDK9/CyclinT1.
The target of data set [21] is Beta-adrenergic receptor kinase 1 (Homo sapiens) (UniProt P25098). The data set is described as follows: Binding affinity to wild-type human full length GRK2 (M1 to L689 residues) expressed in mammalian expression system assessed as remaining unbound target protein level at 1000 nM by Kinomescan method relative to control. The essentials: as §1
In data set [22] the target is Ephrin type-A receptor 3 (Homo sapiens) (UniProt P29320). The data set is described as follows: Binding affinity to wild-type human partial length EPHA3 (D604 to K889 residues) expressed in bacterial expression system assessed as remaining unbound target protein level at 1000 nM by Kinomescan method relative to control. The essentials: as §2
Data set [23] has as its target Aurora kinase C (Homo sapiens) (UniProt Q9UQB9). As to the kind of experiment: Binding affinity to wild-type human full length AURKC (M1 to S275 residues) expressed in bacterial expression system assessed as remaining unbound target protein level at 1000 nM by Kinomescan method relative to control. In short, it runs like this:
as §3

Sequence of Glycogen synthase kinase-3 beta (Homo sapiens) (P49841 whole entry, looked up, the tested form may be a part): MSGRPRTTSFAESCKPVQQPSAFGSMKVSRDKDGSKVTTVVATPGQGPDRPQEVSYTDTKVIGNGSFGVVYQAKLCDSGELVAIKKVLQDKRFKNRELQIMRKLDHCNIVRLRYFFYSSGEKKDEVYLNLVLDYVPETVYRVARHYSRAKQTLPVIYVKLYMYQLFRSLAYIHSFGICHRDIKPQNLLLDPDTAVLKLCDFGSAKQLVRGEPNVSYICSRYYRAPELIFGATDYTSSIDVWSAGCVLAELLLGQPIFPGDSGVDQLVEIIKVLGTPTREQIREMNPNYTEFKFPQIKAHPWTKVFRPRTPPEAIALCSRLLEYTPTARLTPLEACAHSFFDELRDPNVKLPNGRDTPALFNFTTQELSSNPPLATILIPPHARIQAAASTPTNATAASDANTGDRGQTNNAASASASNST
Sequence of Cyclin-dependent kinase-like 2 (Homo sapiens) (Q92772 whole entry, the tested form may be a part): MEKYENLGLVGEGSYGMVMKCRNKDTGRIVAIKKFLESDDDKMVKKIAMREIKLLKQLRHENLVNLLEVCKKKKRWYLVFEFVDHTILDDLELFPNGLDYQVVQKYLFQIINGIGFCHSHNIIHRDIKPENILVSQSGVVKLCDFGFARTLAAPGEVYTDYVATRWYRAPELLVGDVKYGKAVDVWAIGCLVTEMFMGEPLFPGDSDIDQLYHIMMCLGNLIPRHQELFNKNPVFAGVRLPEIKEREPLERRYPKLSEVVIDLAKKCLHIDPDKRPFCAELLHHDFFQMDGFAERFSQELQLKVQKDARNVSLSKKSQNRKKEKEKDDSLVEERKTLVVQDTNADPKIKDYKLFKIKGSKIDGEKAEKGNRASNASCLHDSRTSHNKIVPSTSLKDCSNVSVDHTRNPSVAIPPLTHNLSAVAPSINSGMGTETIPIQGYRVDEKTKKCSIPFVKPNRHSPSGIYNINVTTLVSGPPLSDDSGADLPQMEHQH
Sequence of Inhibitor of nuclear factor kappa-B kinase subunit alpha (Homo sapiens) (O15111 whole entry, the tested form may be a part): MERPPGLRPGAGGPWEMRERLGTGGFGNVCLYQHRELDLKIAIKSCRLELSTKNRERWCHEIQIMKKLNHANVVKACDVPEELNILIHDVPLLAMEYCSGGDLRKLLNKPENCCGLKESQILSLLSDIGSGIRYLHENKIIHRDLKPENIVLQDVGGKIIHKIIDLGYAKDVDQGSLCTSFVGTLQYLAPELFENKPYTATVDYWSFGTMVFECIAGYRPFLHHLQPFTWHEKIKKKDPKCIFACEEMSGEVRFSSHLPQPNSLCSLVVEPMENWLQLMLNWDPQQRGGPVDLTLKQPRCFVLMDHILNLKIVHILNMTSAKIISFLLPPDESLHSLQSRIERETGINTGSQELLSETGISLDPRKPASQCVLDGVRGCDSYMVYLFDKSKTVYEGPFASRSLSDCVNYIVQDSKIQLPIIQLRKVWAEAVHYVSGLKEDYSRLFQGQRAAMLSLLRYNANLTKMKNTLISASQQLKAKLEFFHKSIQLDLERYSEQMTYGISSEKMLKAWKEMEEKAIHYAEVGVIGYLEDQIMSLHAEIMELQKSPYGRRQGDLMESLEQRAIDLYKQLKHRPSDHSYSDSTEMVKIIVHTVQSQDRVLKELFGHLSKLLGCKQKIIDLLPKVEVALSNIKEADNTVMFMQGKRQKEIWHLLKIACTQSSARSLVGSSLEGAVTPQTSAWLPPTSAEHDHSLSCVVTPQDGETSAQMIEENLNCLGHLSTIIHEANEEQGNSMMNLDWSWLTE
Sequence of Mast/stem cell growth factor receptor Kit (Homo sapiens), P10721 [L576P] (P10721 whole entry L576P, the tested form may be a part): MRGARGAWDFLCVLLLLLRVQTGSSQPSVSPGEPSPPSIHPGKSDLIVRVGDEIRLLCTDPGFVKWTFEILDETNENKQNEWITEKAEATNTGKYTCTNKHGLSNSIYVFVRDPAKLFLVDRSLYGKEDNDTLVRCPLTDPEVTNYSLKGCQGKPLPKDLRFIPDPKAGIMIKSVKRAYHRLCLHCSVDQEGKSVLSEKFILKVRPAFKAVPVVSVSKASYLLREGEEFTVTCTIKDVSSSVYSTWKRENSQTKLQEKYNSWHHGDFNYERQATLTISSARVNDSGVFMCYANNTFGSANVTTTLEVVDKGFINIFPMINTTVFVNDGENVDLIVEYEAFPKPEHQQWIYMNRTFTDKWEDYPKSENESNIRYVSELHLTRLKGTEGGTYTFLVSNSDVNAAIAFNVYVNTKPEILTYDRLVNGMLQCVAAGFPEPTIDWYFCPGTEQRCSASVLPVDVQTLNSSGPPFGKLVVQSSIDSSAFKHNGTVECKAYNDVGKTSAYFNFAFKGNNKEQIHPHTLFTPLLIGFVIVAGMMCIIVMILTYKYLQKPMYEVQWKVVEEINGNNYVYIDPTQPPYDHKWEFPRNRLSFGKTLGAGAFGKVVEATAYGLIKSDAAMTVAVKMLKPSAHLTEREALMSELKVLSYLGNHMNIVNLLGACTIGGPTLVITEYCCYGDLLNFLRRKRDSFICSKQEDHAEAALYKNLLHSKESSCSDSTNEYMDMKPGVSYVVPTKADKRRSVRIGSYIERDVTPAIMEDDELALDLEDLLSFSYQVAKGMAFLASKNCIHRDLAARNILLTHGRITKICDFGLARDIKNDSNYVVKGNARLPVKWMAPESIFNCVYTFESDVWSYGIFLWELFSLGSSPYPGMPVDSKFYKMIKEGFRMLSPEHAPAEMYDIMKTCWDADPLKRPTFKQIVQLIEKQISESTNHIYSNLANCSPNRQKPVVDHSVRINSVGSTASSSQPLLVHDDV
Sequence of Dual serine/threonine and tyrosine protein kinase (Homo sapiens) (Q6XUX3 whole entry, the tested form may be a part): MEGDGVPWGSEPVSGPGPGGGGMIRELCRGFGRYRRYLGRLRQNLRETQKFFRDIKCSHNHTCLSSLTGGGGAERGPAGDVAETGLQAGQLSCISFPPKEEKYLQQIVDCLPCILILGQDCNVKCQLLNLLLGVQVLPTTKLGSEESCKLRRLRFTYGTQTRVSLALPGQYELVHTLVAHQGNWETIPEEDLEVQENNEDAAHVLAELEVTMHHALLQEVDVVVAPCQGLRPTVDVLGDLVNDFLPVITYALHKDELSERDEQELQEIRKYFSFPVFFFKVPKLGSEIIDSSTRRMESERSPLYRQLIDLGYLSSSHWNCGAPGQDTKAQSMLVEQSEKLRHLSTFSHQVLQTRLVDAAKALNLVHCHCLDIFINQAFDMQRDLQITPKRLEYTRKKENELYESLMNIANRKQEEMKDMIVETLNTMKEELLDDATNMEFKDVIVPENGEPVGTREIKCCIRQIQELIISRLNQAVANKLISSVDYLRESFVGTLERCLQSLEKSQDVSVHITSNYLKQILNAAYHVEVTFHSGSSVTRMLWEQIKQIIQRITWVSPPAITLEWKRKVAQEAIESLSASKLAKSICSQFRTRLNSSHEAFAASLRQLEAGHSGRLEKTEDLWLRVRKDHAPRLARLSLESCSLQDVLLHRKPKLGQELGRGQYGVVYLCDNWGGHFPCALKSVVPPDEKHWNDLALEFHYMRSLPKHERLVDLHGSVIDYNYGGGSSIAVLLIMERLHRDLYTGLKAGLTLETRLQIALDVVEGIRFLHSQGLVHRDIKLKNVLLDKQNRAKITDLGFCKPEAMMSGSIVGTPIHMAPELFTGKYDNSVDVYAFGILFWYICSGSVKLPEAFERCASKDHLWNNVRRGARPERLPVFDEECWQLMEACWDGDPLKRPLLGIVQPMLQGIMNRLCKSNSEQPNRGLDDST
Sequence of Bone morphogenetic protein receptor type-1B (Homo sapiens) (O00238 whole entry, the tested form may be a part): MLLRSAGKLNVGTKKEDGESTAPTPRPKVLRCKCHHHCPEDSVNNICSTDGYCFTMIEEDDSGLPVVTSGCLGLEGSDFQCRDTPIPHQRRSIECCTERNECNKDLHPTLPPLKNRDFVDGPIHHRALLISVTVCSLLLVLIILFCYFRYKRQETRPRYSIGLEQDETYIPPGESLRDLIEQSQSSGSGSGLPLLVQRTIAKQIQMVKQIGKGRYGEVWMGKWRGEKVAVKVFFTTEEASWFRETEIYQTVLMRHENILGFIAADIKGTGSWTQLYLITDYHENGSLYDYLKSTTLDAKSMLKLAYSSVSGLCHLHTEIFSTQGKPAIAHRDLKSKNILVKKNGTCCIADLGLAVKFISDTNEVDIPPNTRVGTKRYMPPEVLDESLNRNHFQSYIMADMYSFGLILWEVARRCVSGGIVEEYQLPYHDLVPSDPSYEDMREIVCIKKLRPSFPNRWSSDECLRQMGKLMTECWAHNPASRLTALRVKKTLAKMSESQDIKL
Sequence of Aurora kinase C (Homo sapiens) (Q9UQB9 whole entry, the tested form may be a part): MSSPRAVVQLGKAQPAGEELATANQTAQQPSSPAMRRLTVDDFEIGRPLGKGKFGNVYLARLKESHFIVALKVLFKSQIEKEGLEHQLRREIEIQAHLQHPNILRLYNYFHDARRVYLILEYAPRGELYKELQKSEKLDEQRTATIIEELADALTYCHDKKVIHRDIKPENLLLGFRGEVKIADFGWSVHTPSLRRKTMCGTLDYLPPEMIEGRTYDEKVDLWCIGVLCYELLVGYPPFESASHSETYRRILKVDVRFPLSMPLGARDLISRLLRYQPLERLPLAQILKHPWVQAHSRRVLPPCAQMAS

Broadly, the Cmax is the highest concentration seen after dosing. One may read the MRT last as the average time that molecules of a dose stay in the body. Broadly, the half-life is the time needed for the level to fall by half in the phase considered. Turning to `COCCN[C@H]1CC[C@H](Nc2cc(-c3csc(NCC4(C#N)CCOCC4)n3)c(Cl)cn2)CC1`, the Activity in data set [1] worked out at 95%; in data set [3] it was 95%; in data set [4], 100%; in data set [6] it was 96%; in data set [7], 89%; in data set [8] it was 95%. In addition, the Activity in data set [9] is 96%; in data set [10], 84%; in data set [11], 100%; in data set [12], 90%; in data set [13], 46%; in data set [14] it was 98%. The Activity in [16] stood at 63%; in [17] it was 89%; in data set [18], 97%; in data set [21], 91%; in data set [22], 94%; in data set [23] it was 100%. In addition, the Cmax in [2] worked out at 1470 ng/mL. In addition, the MRT last in data set [5] amounted to 3.24 h. Besides, the F in [15] is given as 39.15%. In [19], this compound gave a half-life of 20.4 h. Also, the Ratio IC50 in data set [20] was > 1000.
